The results in this text go back to ChEMBL document CHEMBL5143669, “Stapled peptides as scaffolds for developing radiotracers for intracellular targets: Preliminary evaluation of a radioiodinated MDM2-binding stapled peptide in the SJSA-1 osteosarcoma model” (Bioorg Med Chem Lett, 2022).

Data set [1] can be described thus: Biodistribution in Stomach of athymic mouse xenografted with human SJSA-1 cells at 166.5 kBq, iv after 2 hrs by automated gamma counting method. The conditions noted are these: in vivo. The format is ADME, organism-based. Summed up: (§1)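 Athymic mice bearing flank SJSA-1 xenografts received 125I-SIB-labeled peptide (166.5 kBq, 100 μL) by tail vein; groups of five per time point. Tumor, blood and organs were taken at 0.5–24 h and counted by gamma counter; values expressed as %ID/g.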

A short description of data set [2]: Biodistribution in Stomach of athymic mouse xenografted with human SJSA-1 cells at 166.5 kBq, iv after 30 mins by automated gamma counting method. Type of data set: ADME, organism-based. The conditions noted are these: in vivo, 0.5 h. Summed up: as §1
A short description of data set [3]: Biodistribution in Large intestine of athymic mouse xenografted with human SJSA-1 cells at 166.5 kBq, iv after 2 hrs by automated gamma counting method. Type of data set: ADME, organism-based. The conditions noted are these: in vivo. A digest of the protocol: (§2)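 125I-labeled peptide (166.5 kBq in 100 μL) was injected via tail vein into athymic mice bearing flank SJSA-1 xenografts, n = 5 per time point. Tumors, blood and major organs were gamma-counted at 0.5, 2, 6 and 24 h post-injection. Values are %ID/g.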

Data set [4] can be described thus: Biodistribution in Heart of athymic mouse xenografted with human SJSA-1 cells at 166.5 kBq, iv after 24 hrs by automated gamma counting method. The format is ADME, organism-based. The conditions noted are these: in vivo. A digest of the protocol: as §2
Data set [5] can be described thus: Biodistribution in Lung of athymic mouse xenografted with human SJSA-1 cells at 166.5 kBq, iv after 30 mins by automated gamma counting method. The format is ADME, organism-based. The conditions noted are these: in vivo, 0.5 h. Summed up: as §2
Data set [6] in a line: Biodistribution in Tumor of athymic mouse xenografted with human SJSA-1 cells at 166.5 kBq, iv after 2 hrs by automated gamma counting method. The format is ADME, organism-based, Neoplasm. The conditions noted are these: in vivo. A digest of the protocol: as §1
Data set [7] is described as follows: Drug uptake in MDM2-amplified human SJSA-1 cells expressing wild type p53 at 5 to 50 uM incubated for 60 mins. The format is ADME, cell-based. As to conditions: sjsa-1, 1 h, dose 5-50 µM. Summed up: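 For uptake kinetics, SJSA-1 cells in serum-free RPMI-1640 were incubated 30–120 min with 125I-labeled peptide, with or without 50 μM unlabeled parent peptide. Cells were washed with PBS and lysed, and uptake was normalized to protein (%/mg protein). Triplicates, mean ± SD.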

Take `CC(=O)NC(CCCCNC(=O)c1cccc([125I])c1)C(=O)NCCCCCC(=O)N[C@H](C(=O)N[C@@H](CO)C(=O)N[C@@H](Cc1ccccc1)C(=O)N[C@@]1(C)CCCCCC/C=C/CCC[C@@](C)(C(=O)N[C@@H](CCC(=O)O)C(=O)N[C@@H](CC(N)=O)C(=O)N[C@@H](Cc2ccccc2)C(N)=O)NC(=O)[C@H](CC(C)C)NC(=O)[C@H](CC(C)C)NC(=O)[C@H](C)NC(=O)[C@H](Cc2c[nH]c3ccccc23)NC(=O)[C@H](Cc2ccc(O)cc2)NC(=O)[C@H](CCC(=O)O)NC1=O)[C@@H](C)O` (some centres not stated): the Drug uptake is recorded as 0.53 % ID/g in data set [1]; 0.34 % ID/g in data set [2]; 0.24 % ID/g in data set [3]; 0.37 % ID/g in data set [4]; 4.27 % ID/g in data set [5]; 2.19 % ID/g in data set [6]. This compound returned a Drug uptake in data set [7] of 142 %/mg protein.
